Measurements as given in ChEMBL document CHEMBL3779767, “Identification of potent and selective MTH1 inhibitors” (Bioorg Med Chem Lett, 2016).
Activity calls are given as the source filed them. The rule behind the calls is not given here.

Key:
[1] = target: Phosphatidylinositol 4,5-bisphosphate 3-kinase catalytic subunit gamma isoform (Homo sapiens) (UniProt P48736); test: Inhibition of partial length human PIK3Cgamma expressed in mammalian system at 1 uM
Summary of the method: (§1)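 Single-concentration screen across a panel of 97 kinases, with the test compound at 1 uM.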

[2] = target: Focal adhesion kinase 1 (Homo sapiens) (UniProt Q05397); test: Inhibition of partial length human FAK expressed in bacterial system at 1 uM
Summary of the method: (§2)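 Single-point screen within a 97-kinase profiling panel, with the test compound at 1 µM.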

[3] = target: Mitogen-activated protein kinase 11 (Homo sapiens) (UniProt Q15759); test: Inhibition of partial length human p38beta expressed in bacterial system at 1 uM; summary of the method: as §1
[4] = target: Glycogen synthase kinase-3 beta (Homo sapiens) (UniProt P49841); test: Inhibition of partial length human GSK3beta expressed in mammalian system at 1 uM; summary of the method: as §2
[5] = system: Tyrosine-protein kinase ABL1 (Homo sapiens), P00519 [E255K]; test: Inhibition of partial length human ABL1 E255K mutant phosphorylation expressed in mammalian system at 1 uM; summary of the method: as §2
[6] = Half life in rat plasma; format: ADME, cell-free
Summary of the method: (§3)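 Plasma stability was measured in human and rat plasma, with half-life reported in hours.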

A549 = test: Antiproliferative activity against human A549 cells assessed as change in phenotypic response measured after prolonged treatment; format: functional, cell-based
[7] = Cytotoxicity against human 293T cells assessed as change in phenotypic response measured after prolonged treatment; format: cell-based; details: hek-293t
[8] = target: Epidermal growth factor receptor (Homo sapiens) (UniProt P00533); test: Inhibition of partial length human EGFR expressed in bacterial system at 1 uM; summary of the method: as §2
[9] = target: Macrophage colony-stimulating factor 1 receptor (Homo sapiens) (UniProt P07333); test: Inhibition of partial length human CSF1R expressed in bacterial system at 1 uM; summary of the method: as §2
[10] = target: Serine/threonine-protein kinase Chk1 (Homo sapiens) (UniProt O14757); test: Inhibition of partial length human CHEK1 expressed in bacterial system at 1 uM; summary of the method: as §2
NCI-H358 = test: Antiproliferative activity against human NCI-H358 cells assessed as change in phenotypic response measured after prolonged treatment; format: functional, cell-based
BJ = test: Cytotoxicity against human BJ cells assessed as change in phenotypic response up to 50 uM; format: cell-based
[11] = target: Platelet-derived growth factor receptor alpha (Homo sapiens) (UniProt P16234); test: Inhibition of partial length human PDGFRalpha expressed in mammalian system at 1 uM; summary of the method: as §1
[12] = target: High affinity nerve growth factor receptor (Homo sapiens) (UniProt P04629); test: Inhibition of partial length human TRKA expressed in mammalian system at 1 uM; summary of the method: as §1
[13] = target: Cyclin-dependent kinase 2 (Homo sapiens) (UniProt P24941); test: Inhibition of partial length human CDK2 expressed in bacterial system at 1 uM; summary of the method: as §2
SAOS-2 = test: Antiproliferative activity against human Saos2 cells assessed as change in phenotypic response up to 50 uM; format: functional, cell-based
[14] = target: NUAK family SNF1-like kinase 2 (Homo sapiens) (UniProt Q9H093); test: Inhibition of partial length human SNARK expressed in mammalian system at 1 uM; summary of the method: as §1
MRC5 = test: Cytotoxicity against human MRC5 cells assessed as change in phenotypic response up to 50 uM; format: cell-based
[15] = target: Serine/threonine-protein kinase 32C (Homo sapiens) (UniProt Q86UX6); test: Inhibition of partial length human YANK3 expressed in bacterial system at 1 uM; summary of the method: as §1
[16] = target: Serine/threonine-protein kinase pim-2 (Homo sapiens) (UniProt Q9P1W9); test: Inhibition of partial length human PIM2 expressed in bacterial system at 1 uM; summary of the method: as §1
U2OS = test: Antiproliferative activity against human U2OS cells assessed as change in phenotypic response up to 50 uM; format: functional, cell-based
[17] = Cytotoxicity against human WI38 cells assessed as change in phenotypic response up to 50 uM; format: cell-based; details: wi-38
[18] = target: TGF-beta receptor type-1 (Homo sapiens) (UniProt P36897); test: Inhibition of partial length human TGFBR1 expressed in bacterial system at 1 uM; summary of the method: as §1
[19] = target: Serine/threonine-protein kinase B-raf (Homo sapiens) (UniProt P15056); test: Inhibition of partial length human BRAF expressed in mammalian system at 1 uM; summary of the method: as §2
[20] = target: Serine/threonine-protein kinase PLK4 (Homo sapiens) (UniProt O00444); test: Inhibition of partial length human PLK4 expressed in mammalian system at 1 uM; summary of the method: as §1
[21] = target: Bone morphogenetic protein receptor type-2 (Homo sapiens) (UniProt Q13873); test: Inhibition of partial length human BMPR2 expressed in mammalian system at 1 uM; summary of the method: as §2
HeLa [22] = test: Antiproliferative activity against human HeLa cells assessed as change in phenotypic response measured after prolonged treatment; format: functional, cell-based
[23] = target: Testis-specific serine/threonine-protein kinase 1 (Homo sapiens) (UniProt Q9BXA7); test: Inhibition of partial length human TSSK1B expressed in bacterial system at 1 uM; summary of the method: as §1
[24] = target: Casein kinase I isoform delta (Homo sapiens) (UniProt P48730); test: Inhibition of partial length human CSNK1D expressed in bacterial system at 1 uM; summary of the method: as §2
[25] = target: Tyrosine-protein kinase JAK2 (Homo sapiens) (UniProt O60674); test: Inhibition of partial length human JAK2 JH1 catalytic domain expressed in mammalian system at 1 uM; summary of the method: as §2
[26] = target: Inhibitor of nuclear factor kappa-B kinase subunit alpha (Homo sapiens) (UniProt O15111); test: Inhibition of partial length human IKKalpha expressed in mammalian system at 1 uM; summary of the method: as §2
[27] = target: Ribosomal protein S6 kinase alpha-2 (Homo sapiens) (UniProt Q15349); test: Inhibition of N-terminal partial length human RSK2 kinase domain 1 expressed in mammalian system at 1 uM; summary of the method: as §2
[28] = Permeability across MDCK cells; format: ADME, cell-based, Canis lupus familiaris; details: dog, read-out: permeability
Summary of the method: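 Measured across a confluent MDCK cell monolayer; apparent permeability is reported together with the efflux ratio.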

[29] = target: Activin receptor type-1B (Homo sapiens) (UniProt P36896); test: Inhibition of partial length human ACVR1B expressed in bacterial system at 1 uM; summary of the method: as §2
[30] = target: Insulin-like growth factor 1 receptor (Homo sapiens) (UniProt P08069); test: Inhibition of partial length human IGF1R expressed in bacterial system at 1 uM; summary of the method: as §2
[31] = target: Inhibitor of nuclear factor kappa-B kinase subunit beta (Homo sapiens) (UniProt O14920); test: Inhibition of partial length human IKKbeta expressed in mammalian system at 1 uM; summary of the method: as §2
[32] = target: Atypical kinase COQ8A, mitochondrial (Homo sapiens) (UniProt Q8NI60); test: Inhibition of partial length human ADCK3 expressed in bacterial system at 1 uM; summary of the method: as §2
HeLa [33] = test: Antiproliferative activity against human HeLa cells assessed as change in phenotypic response up to 50 uM; format: functional, cell-based
[34] = target: Casein kinase I isoform gamma-2 (Homo sapiens) (UniProt P78368); test: Inhibition of partial length human CSNK1G2 expressed in bacterial system at 1 uM; summary of the method: as §2
[35] = Half life in human plasma; format: ADME, cell-free; summary of the method: as §3
[36] = target: Rho-associated protein kinase 2 (Homo sapiens) (UniProt O75116); test: Inhibition of partial length human ROCK2 expressed in mammalian system at 1 uM; summary of the method: as §1

Sequence of Casein kinase I isoform delta (Homo sapiens) (P48730 whole entry, looked up, the tested form may be a part, canonical isoform): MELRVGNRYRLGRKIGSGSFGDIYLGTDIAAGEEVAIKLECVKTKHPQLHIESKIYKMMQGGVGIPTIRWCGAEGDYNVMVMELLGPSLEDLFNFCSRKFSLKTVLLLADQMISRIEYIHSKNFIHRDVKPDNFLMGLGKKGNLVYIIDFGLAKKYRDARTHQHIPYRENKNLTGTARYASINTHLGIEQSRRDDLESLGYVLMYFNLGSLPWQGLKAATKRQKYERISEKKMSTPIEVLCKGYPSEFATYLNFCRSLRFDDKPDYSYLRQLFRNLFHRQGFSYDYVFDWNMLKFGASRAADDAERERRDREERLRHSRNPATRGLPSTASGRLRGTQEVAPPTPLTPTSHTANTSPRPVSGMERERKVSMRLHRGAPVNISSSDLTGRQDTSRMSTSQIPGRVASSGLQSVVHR
Sequence of Casein kinase I isoform gamma-2 (Homo sapiens) (P78368 whole entry, looked up, canonical isoform): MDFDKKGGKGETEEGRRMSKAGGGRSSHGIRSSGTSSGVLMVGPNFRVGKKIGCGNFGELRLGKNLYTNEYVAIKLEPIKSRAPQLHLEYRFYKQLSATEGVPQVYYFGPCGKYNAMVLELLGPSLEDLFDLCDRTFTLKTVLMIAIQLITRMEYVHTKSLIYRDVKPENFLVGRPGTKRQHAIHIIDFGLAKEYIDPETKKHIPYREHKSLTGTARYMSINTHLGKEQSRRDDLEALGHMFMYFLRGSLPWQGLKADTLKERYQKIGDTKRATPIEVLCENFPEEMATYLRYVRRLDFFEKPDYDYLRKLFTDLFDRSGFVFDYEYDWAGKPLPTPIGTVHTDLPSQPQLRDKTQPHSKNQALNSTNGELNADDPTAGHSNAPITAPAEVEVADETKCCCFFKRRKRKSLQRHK
Sequence of Bone morphogenetic protein receptor type-2 (Homo sapiens) (Q13873 whole entry): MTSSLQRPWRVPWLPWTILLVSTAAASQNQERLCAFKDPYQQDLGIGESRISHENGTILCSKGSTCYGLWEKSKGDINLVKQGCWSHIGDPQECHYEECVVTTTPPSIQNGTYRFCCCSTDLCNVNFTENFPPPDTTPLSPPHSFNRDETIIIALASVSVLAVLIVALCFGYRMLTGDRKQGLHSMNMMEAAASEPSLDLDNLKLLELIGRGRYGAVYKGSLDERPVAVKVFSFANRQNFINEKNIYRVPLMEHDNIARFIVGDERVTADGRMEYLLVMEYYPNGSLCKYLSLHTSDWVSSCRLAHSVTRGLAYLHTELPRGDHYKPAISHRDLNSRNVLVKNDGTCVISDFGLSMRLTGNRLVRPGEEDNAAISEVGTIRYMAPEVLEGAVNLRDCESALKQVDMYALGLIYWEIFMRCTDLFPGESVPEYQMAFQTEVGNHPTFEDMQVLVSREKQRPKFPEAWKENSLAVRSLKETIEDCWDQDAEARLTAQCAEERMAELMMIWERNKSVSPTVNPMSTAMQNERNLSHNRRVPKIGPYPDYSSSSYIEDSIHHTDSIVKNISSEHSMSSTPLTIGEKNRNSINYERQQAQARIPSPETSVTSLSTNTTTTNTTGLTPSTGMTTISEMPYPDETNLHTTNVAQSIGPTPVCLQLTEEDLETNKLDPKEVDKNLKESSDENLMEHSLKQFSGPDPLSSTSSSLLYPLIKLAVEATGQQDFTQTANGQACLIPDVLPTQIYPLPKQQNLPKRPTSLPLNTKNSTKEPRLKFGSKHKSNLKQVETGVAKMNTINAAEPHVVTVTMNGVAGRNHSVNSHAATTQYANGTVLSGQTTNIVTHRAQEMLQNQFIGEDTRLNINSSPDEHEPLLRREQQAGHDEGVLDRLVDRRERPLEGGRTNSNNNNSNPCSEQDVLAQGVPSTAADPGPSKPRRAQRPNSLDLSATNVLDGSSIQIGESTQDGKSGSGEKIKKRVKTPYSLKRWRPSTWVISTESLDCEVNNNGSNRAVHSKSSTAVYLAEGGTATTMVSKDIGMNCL
Sequence of NUAK family SNF1-like kinase 2 (Homo sapiens) (Q9H093 whole entry): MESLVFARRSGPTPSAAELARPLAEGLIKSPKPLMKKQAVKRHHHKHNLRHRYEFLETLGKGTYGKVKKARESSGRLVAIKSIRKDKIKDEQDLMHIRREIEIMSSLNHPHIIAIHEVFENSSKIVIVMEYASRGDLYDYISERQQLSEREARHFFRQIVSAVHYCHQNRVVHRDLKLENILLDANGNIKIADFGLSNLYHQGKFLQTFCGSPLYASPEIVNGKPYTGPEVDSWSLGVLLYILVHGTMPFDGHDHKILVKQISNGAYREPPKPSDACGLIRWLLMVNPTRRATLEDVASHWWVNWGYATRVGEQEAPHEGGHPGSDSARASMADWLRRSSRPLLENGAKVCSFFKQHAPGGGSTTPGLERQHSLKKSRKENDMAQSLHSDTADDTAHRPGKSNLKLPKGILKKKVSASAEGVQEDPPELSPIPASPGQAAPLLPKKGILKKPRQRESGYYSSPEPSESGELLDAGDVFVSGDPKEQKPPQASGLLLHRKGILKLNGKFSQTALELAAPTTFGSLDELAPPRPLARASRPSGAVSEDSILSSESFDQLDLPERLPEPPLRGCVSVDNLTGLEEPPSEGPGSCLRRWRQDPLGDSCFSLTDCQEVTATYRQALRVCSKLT
Sequence of Inhibitor of nuclear factor kappa-B kinase subunit beta (Homo sapiens) (O14920 whole entry): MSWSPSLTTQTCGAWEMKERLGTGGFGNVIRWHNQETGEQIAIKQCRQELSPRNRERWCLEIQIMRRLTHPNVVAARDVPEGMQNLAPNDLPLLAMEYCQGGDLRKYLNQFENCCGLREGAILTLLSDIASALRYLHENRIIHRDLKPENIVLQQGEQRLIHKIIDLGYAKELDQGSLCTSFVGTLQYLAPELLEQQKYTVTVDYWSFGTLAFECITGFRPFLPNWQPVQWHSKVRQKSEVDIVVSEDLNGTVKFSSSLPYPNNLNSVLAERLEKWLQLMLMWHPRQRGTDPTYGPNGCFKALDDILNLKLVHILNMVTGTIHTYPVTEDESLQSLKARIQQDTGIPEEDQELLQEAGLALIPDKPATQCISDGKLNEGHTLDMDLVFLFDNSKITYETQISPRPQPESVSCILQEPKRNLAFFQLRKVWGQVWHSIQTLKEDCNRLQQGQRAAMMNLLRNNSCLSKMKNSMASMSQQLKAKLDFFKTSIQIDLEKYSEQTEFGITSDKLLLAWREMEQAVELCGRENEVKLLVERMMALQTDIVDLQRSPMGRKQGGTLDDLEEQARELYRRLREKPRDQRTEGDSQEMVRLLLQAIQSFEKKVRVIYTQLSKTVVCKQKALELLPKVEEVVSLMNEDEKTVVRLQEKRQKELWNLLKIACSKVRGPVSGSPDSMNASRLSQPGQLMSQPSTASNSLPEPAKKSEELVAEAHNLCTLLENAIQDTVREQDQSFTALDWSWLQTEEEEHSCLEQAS
Sequence of Serine/threonine-protein kinase pim-2 (Homo sapiens) (Q9P1W9 whole entry, looked up): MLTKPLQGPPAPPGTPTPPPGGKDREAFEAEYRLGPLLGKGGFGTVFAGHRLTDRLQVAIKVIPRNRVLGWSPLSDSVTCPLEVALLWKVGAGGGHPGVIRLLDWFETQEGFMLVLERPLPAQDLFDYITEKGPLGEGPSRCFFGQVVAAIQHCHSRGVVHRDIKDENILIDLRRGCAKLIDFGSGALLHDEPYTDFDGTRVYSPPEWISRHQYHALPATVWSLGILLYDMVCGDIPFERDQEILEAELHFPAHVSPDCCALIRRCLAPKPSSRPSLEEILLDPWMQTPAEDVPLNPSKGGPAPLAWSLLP
Sequence of TGF-beta receptor type-1 (Homo sapiens) (P36897 whole entry): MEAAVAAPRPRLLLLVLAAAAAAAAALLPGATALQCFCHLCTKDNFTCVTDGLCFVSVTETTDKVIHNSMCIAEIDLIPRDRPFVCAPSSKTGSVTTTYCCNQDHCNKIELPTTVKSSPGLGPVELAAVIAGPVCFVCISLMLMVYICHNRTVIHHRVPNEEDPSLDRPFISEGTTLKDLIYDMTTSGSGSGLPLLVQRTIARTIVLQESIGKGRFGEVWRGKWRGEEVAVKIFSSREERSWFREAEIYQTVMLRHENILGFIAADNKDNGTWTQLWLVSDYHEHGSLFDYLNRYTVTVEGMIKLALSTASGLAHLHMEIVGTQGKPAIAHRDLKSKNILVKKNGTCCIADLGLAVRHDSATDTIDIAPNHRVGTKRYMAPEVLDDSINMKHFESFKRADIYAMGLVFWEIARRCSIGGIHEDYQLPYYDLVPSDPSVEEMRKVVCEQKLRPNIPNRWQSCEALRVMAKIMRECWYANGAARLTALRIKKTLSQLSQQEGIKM
Sequence of Atypical kinase COQ8A, mitochondrial (Homo sapiens) (Q8NI60 163-647 limits assumed): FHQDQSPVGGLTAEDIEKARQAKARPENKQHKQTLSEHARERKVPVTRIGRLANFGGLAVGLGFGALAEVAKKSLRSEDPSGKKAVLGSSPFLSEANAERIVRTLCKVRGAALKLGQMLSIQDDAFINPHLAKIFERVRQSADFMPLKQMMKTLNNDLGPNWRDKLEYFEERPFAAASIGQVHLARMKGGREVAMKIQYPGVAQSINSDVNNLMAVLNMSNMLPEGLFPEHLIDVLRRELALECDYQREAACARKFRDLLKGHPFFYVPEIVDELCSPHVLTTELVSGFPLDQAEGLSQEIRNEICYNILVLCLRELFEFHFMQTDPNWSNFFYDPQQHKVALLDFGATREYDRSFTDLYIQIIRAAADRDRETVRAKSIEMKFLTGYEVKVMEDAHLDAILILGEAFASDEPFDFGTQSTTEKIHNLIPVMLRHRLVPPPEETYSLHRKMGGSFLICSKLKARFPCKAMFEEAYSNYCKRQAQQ
Sequence of Glycogen synthase kinase-3 beta (Homo sapiens) (P49841 whole entry, looked up): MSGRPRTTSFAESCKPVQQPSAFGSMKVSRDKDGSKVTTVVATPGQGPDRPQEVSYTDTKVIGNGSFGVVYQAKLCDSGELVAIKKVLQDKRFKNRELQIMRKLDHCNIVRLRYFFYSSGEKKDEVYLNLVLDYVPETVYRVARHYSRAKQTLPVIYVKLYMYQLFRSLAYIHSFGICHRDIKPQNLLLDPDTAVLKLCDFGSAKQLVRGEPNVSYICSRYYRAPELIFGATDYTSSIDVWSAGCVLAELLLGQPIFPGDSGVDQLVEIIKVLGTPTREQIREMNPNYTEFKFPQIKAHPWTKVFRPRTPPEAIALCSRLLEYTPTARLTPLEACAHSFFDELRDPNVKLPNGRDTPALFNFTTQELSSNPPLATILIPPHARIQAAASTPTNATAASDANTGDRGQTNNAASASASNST

Cc1cnc(N)nc1OCC(C)(C)CO
inhibition [1]: inactive | inhibition [2]: inactive | inhibition [3]: inactive | inhibition [4]: inactive | inhibition [5]: inactive | half-life [6]: 86 h | Activity (A549): inactive | Activity [7]: Non-toxic | inhibition [8]: inactive | inhibition [9]: inactive | inhibition [10]: inactive | Activity (NCI-H358): inactive | Activity (BJ): Non-toxic | inhibition [11]: inactive | inhibition [12]: inactive | inhibition [13]: inactive | Activity (SAOS-2): inactive | inhibition [14]: inactive | Activity (MRC5): Non-toxic | inhibition [15]: inactive | inhibition [16]: inactive | Activity (U2OS): inactive | Activity [17]: Non-toxic | inhibition [18]: inactive | inhibition [19]: inactive | inhibition [20]: inactive | inhibition [21]: inactive | Activity (HeLa [22]): inactive | inhibition [23]: inactive | inhibition [24]: inactive | inhibition [25]: inactive | inhibition [26]: inactive | inhibition [27]: inactive | Papp [28]: 32 ×10⁻⁶ cm/s | inhibition [29]: inactive | inhibition [30]: inactive | inhibition [31]: inactive | inhibition [32]: inactive | Activity (HeLa [33]): inactive | inhibition [34]: inactive | half-life [35]: 58 h | inhibition [36]: inactive
